Test results taken from ChEMBL document CHEMBL1765011, “Synthesis and c-Met kinase inhibition of 3,5-disubstituted and 3,5,7-trisubstituted quinolines: identification of 3-(4-acetylpiperazin-1-yl)-5-(3-nitrobenzylamino)-7- (trifluoromethyl)quinoline as a novel anticancer agent” (J Med Chem, 2011).
Calls of active or inactive are those of the source. No cut-off for these calls is given here.

Tests used:
BaF3 [1] = assay: Antiproliferative activity against mouse BAF3 cells expressing TPR-Met after 72 hrs in absence of IL-3; format: functional, cell-based; details: BaF3, 72 h
How it was run: (§1)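 Cells were seeded and exposed next day to a range of compound concentrations for 72 h. Proliferation was read by sulforhodamine B or MTT assay, and IC50 derived.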

[2] = Volume of distribution at steady state in mouse at 10 mg/kg, iv; format: ADME, organism-based; parameters: dose 10 mg/kg, route intravenous; details: in vivo, read-out: Vdss
[3] = target: T1, Hepatocyte growth factor receptor (Homo sapiens, UniProt P08581); assay: Inhibition of c-Met phosphorylation in human H1993 cells at 0.5 uM after 4 hrs by Western blotting; format: cell-based
T1 sequence (P08581 whole entry): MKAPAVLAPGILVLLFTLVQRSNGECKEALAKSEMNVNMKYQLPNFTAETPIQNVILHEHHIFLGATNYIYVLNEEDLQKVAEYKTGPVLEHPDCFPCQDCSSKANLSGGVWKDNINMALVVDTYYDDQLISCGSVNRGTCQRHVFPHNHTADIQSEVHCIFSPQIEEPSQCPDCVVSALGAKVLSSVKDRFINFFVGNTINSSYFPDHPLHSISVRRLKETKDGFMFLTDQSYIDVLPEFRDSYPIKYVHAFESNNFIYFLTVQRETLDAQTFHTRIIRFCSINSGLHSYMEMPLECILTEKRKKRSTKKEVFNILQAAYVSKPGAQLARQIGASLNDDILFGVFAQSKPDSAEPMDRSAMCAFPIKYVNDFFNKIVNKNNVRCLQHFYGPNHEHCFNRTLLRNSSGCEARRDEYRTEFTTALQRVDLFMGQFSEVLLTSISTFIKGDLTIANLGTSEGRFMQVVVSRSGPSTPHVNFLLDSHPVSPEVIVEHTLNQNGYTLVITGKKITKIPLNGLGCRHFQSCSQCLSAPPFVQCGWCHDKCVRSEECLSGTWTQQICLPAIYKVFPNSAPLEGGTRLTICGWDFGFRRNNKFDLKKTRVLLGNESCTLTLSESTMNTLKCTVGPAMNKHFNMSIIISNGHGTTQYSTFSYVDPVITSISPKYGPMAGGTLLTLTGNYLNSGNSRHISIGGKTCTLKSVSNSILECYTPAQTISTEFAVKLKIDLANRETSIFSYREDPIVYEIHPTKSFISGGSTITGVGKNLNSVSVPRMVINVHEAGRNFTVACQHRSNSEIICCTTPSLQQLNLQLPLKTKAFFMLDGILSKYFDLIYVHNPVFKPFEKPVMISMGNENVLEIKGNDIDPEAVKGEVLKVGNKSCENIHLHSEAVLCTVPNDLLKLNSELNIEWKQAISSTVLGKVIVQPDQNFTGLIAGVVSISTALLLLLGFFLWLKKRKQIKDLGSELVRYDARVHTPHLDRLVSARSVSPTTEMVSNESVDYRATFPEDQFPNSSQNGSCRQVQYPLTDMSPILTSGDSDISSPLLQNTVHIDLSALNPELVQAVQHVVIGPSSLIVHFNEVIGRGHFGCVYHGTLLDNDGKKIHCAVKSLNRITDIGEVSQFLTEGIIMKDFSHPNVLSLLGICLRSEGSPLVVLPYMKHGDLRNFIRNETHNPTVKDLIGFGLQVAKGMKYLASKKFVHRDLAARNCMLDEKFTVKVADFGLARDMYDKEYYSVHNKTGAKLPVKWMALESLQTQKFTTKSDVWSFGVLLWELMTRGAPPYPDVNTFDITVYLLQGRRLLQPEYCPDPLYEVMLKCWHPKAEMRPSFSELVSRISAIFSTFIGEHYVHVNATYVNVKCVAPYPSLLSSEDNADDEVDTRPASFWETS
How it was run: (§2)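 Exponentially growing cells were treated with compound for 4 h at 37 °C and lysed in SDS sample buffer. Lysates were run on 10% SDS-PAGE and blotted to nitrocellulose. Blots were probed for phospho-c-Met and total c-Met, with GAPDH as loading control, and detected by ECL.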

Ephrin type-A receptor 2 = Ephrin type-A receptor 2 (Homo sapiens, UniProt P29317); assay: Inhibition of EPH-A2
Sequence of Ephrin type-A receptor 2 (P29317 whole entry): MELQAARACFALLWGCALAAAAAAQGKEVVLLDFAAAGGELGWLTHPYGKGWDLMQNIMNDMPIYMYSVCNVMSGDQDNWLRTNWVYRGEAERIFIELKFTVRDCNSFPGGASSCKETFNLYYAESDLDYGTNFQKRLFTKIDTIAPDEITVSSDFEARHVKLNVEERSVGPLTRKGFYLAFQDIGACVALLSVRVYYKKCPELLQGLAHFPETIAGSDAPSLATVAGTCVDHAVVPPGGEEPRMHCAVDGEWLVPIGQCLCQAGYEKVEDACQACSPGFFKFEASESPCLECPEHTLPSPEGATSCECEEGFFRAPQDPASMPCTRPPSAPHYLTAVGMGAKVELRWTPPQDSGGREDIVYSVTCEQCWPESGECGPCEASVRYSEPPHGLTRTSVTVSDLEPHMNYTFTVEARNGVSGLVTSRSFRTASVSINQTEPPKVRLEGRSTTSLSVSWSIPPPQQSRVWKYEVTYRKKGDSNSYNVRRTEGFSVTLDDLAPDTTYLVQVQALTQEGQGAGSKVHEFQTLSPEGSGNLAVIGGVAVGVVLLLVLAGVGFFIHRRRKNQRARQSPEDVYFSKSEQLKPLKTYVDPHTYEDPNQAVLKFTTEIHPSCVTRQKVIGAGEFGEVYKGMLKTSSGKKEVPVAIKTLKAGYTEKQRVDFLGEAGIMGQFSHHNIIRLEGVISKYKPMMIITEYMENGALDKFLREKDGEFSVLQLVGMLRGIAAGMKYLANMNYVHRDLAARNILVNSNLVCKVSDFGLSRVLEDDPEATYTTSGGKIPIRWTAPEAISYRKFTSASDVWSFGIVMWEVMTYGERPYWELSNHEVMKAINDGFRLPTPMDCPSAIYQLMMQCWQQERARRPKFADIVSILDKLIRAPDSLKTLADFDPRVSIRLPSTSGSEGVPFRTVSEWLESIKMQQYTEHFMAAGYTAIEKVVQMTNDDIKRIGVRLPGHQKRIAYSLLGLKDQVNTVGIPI
How it was run: (§3)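 ELISA on plates precoated with 20 μg/mL poly(Glu,Tyr) 4:1. Buffer: 10 μM ATP, 50 mM HEPES pH 7.4, 50 mM MgCl2, 0.5 mM MnCl2, 0.2 mM Na3VO4, 1 mM DTT, compound in 1% DMSO. Purified kinase was added and incubated 60 min at 37 °C. Phosphotyrosine was detected with PY99 then HRP anti-mouse IgG, o-phenylenediamine, A490. IC50 was taken from inhibition curves.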

[4] = Oral bioavailability in mouse at 20 mg/kg; format: ADME, organism-based; details: in vivo
BaF3 [5] = assay: Antiproliferative activity against mouse BAF3 cells expressing TPR-Met after 72 hrs in presence of IL-3; format: functional, cell-based; details: BaF3, 72 h; how it was run: as §1
[6] = target: Hepatocyte growth factor receptor (Mus musculus) (UniProt P16056); assay: Inhibition of TPR-c-Met phosphorylation expressed in mouse […] cells assessed as ERK1/2 phosphorylation at 0.1 to 3 uM after 4 hrs by Western blotting; format: cell-based
Sequence of Hepatocyte growth factor receptor (Mus musculus) (P16056 whole entry): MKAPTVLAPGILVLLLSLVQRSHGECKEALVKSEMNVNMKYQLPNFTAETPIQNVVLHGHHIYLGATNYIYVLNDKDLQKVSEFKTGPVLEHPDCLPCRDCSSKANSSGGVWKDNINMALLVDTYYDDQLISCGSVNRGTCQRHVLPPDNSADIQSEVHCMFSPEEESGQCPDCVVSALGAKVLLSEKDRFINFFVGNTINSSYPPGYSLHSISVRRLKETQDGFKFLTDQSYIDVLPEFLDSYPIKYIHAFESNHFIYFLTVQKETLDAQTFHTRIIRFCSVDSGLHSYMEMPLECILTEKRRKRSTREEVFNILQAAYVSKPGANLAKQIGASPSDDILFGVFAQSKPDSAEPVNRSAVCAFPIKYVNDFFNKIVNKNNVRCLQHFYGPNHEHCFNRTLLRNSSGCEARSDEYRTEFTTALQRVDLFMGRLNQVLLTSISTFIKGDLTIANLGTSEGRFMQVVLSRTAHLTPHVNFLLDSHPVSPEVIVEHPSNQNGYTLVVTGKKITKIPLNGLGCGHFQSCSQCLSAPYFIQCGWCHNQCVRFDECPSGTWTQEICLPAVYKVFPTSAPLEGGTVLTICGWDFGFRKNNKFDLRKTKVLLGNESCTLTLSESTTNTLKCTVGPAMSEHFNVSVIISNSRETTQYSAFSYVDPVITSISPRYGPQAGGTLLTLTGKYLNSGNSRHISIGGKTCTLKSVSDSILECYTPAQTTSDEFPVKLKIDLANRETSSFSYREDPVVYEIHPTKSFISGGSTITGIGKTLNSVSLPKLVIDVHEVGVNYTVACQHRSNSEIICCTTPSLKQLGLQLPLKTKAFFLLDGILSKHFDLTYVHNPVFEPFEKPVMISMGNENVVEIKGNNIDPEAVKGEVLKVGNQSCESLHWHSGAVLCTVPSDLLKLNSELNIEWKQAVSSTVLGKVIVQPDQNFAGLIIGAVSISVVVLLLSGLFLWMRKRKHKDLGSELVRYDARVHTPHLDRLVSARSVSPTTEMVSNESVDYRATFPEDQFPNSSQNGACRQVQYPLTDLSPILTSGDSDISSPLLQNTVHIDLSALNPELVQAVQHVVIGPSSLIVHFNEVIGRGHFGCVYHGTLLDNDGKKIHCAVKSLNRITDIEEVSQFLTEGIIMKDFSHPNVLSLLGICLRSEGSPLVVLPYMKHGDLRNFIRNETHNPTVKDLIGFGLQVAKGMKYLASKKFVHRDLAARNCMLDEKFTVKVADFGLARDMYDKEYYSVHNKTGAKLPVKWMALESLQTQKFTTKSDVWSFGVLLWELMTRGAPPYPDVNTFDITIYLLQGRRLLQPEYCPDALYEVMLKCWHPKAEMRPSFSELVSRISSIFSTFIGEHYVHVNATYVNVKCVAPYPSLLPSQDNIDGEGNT
How it was run: (§4)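 Exponentially growing cells were exposed to compound for 4 h at 37 °C and lysed in SDS sample buffer. Lysates were resolved on 10% SDS-PAGE and blotted. Blots were probed for phospho- and total ERK1/2 and AKT, with GAPDH loading control, and detected by ECL.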

[7] = Cmax in mouse at 20 mg/kg, po; format: ADME, organism-based; parameters: dose 20 mg/kg, route oral; details: in vivo
How it was run: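 Oral 20 mg/kg single dose to mice, vehicle DMSO/Tween 80/normal saline. Cmax was read from the plasma concentration-time profile. Average of three runs.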

[8] = target: T1, Hepatocyte growth factor receptor; assay: Inhibition of c-Met in human MKN45 cells assessed as AKT phosphorylation at 0.1 to 3 uM after 4 hrs by Western blotting; format: cell-based; details: MKN-45; how it was run: as §4
[9] = target: T1, Hepatocyte growth factor receptor; assay: Inhibition of c-Met in human MKN45 cells assessed as ERK1/2 phosphorylation at 0.1 to 3 uM after 4 hrs by Western blotting; format: cell-based; details: MKN-45; how it was run: as §4
U-87MG ATCC = assay: Antitumor activity against human U87MG cells xenografted in nude mouse assessed as tumor growth inhibition at 50 mg/kg, ip qd for 14 days relative to control; format: functional, organism-based; parameters: dose 50 mg/kg
How it was run: (§5)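 Tumor cells, (5-10)×10^6, were implanted sc in nude mice and grown to 700-800 mm3. Tumors were cut into 1 mm3 fragments and trocar-transplanted sc. At 100-150 mm3, mice were randomized (n = 6) to vehicle or ip dosing daily. Volumes were measured twice weekly by caliper, TV = length×width²/2. % inhibition used final-day versus day-1 change against vehicle, with Student's t test.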

[10] = target: Vascular endothelial growth factor receptor 1 (Homo sapiens, UniProt P17948); assay: Inhibition of Flt-1; how it was run: as §3
[11] = target: T1, Hepatocyte growth factor receptor; assay: Inhibition of purified recombinant c-Met after 60 mins by ELISA
[12] = target: Hepatocyte growth factor receptor (Mus musculus) (UniProt P16056); assay: Inhibition of TPR-MET autophosphorylation in mouse BaF3 cells after 4 hrs by Western blotting; format: cell-based; how it was run: as §2
[13] = Antitumor activity against human U87MG cells xenografted in nude mouse assessed as tumor growth inhibition at 100 mg/kg, ip qd for 14 days relative to control; format: functional, U-87MG ATCC; details: U-87 MG, 336 h, route intraperitoneal; how it was run: as §5
BXPC-3 = assay: Antiproliferative activity against human BxPC3 cells after 72 hrs; details: BXPC-3, 72 h
NCI-H1993 = assay: Antiproliferative activity against human NCI-H1993 cells after 72 hrs; details: NCI-H1993, 72 h
[14] = Tmax in mouse at 20 mg/kg, po; format: ADME, organism-based; parameters: dose 20 mg/kg, route oral; details: in vivo
[15] = target: Tyrosine-protein kinase ABL1 (Homo sapiens, UniProt P00519); assay: Inhibition of Abl; how it was run: as §3
[16] = target: T1, Hepatocyte growth factor receptor; assay: Inhibition of c-Met in human H1993 cells assessed as ERK1/2 phosphorylation at 0.1 to 3 uM after 4 hrs by Western blotting; format: cell-based; how it was run: as §4
[17] = Half life in mouse at 10 mg/kg, iv; format: ADME, organism-based; parameters: dose 10 mg/kg, route intravenous; details: in vivo
How it was run: (§6)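 Single iv dose of 10 mg/kg to mice, vehicle DMSO/Tween 80/normal saline. Clearance and half-life were derived from plasma concentration-time data. Average of three runs.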

[18] = target: Hepatocyte growth factor receptor (Mus musculus) (UniProt P16056); assay: Inhibition of TPR-c-Met phosphorylation expressed in mouse […] cells assessed as AKT phosphorylation at 0.1 to 3 uM after 4 hrs by Western blotting; format: cell-based; how it was run: as §4
MCF7 = assay: Antiproliferative activity against human MCF7 cells after 72 hrs; details: MCF7, 72 h
MDA-MB-231 = assay: Antiproliferative activity against human MDA-MB-231 cells after 72 hrs; details: MDA-MB-231, 72 h
[19] = target: Hepatocyte growth factor receptor (Mus musculus) (UniProt P16056); assay: Inhibition of TPR-c-Met phosphorylation expressed in mouse […] cells at 0.1 to 3 uM after 4 hrs by Western blotting; format: cell-based; how it was run: as §2
MKN-45 = assay: Antiproliferative activity against human MKN45 cells after 72 hrs; details: MKN-45, 72 h
[20] = target: Vascular endothelial growth factor receptor 2 (Homo sapiens, UniProt P35968); assay: Inhibition of KDR; how it was run: as §3
Sequence of Vascular endothelial growth factor receptor 2 (P35968 whole entry): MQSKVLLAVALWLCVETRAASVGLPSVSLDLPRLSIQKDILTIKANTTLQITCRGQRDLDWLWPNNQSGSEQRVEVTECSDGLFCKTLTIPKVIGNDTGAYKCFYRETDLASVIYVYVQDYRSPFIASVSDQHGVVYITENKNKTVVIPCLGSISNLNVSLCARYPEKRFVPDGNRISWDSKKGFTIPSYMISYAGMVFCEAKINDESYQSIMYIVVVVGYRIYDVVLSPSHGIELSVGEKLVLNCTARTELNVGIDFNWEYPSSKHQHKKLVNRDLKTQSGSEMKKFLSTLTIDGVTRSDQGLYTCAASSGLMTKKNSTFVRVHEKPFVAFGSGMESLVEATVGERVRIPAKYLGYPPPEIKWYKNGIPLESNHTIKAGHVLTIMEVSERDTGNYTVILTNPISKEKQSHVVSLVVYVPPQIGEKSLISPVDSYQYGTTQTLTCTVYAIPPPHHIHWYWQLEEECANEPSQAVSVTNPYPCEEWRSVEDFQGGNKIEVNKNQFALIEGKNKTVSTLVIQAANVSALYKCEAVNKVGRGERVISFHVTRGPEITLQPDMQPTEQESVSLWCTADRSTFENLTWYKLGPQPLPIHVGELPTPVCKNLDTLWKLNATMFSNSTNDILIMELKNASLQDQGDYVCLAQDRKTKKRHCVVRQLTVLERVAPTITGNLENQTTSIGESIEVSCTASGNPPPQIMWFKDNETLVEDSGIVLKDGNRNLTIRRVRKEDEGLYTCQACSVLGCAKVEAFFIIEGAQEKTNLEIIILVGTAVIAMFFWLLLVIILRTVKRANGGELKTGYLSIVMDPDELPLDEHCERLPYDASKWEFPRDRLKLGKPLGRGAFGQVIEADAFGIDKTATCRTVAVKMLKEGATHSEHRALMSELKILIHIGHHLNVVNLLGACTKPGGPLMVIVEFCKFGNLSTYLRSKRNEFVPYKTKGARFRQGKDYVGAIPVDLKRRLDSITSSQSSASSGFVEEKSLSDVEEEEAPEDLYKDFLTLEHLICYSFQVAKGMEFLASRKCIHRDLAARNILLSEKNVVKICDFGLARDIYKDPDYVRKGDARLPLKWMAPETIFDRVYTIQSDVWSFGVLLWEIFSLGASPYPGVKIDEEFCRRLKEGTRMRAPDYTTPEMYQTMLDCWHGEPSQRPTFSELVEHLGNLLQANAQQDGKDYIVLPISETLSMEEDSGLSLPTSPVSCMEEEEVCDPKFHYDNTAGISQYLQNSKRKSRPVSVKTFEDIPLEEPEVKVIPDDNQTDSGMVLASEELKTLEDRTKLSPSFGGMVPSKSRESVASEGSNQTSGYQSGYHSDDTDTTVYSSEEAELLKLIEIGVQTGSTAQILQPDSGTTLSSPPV

[21] = target: Fibroblast growth factor receptor 1 (Homo sapiens, UniProt P11362); assay: Inhibition of FGFR1
[22] = target: T1, Hepatocyte growth factor receptor; assay: Inhibition of c-Met in human H1993 cells assessed as AKT phosphorylation at 0.1 to 3 uM after 4 hrs by Western blotting; format: cell-based; how it was run: as §4
[23] = target: T1, Hepatocyte growth factor receptor; assay: Inhibition of purified recombinant c-Met at incubated for 30 mins measured after 100 fold dilution
NCI-H441 = assay: Antiproliferative activity against human NCI-H441 cells after 72 hrs; details: NCI-H441, 72 h
SNU1 = assay: Antiproliferative activity against human SNU1 cells after 72 hrs; details: SNU1, 72 h
NIH3T3 = assay: Antitumor activity against mouse NIH/3T3 cells expressing TPR-Met xenografted in nude mouse assessed as tumor growth inhibition at 100 mg/kg, ip qd for 14 days relative to control; format: functional; details: 336 h, route intraperitoneal; how it was run: as §5
[24] = Clearance in mouse at 10 mg/kg, iv; format: ADME, organism-based; parameters: dose 10 mg/kg, route intravenous; details: in vivo; how it was run: as §6
Mus musculus = assay: Toxicity in human U87MG cells xenografted nude mouse assessed as reduction of body weight at 100 mg/kg, ip qd for 14 days; format: organism-based, U-87MG ATCC; parameters: dose 100 mg/kg, route intraperitoneal; details: in vivo, 336 h
[25] = target: Macrophage-stimulating protein receptor (Homo sapiens, UniProt Q04912); assay: Inhibition of RON; how it was run: as §3

- IC50 (BaF3 [1]): 0.39 µM
- Vd [2]: 16.7 L/kg
- inhibition [3]: Active
- IC50 (Ephrin type-A receptor 2): > 10 µM
- bioavailability [4]: 37.5%
- IC50 (BaF3 [5]): 12.2 µM
- inhibition [6]: Active
- Cmax [7]: 316 ng/mL
- inhibition [8]: Active
- inhibition [9]: Active
- IC50 [10]: > 10 µM
- IC50 [11]: 0.00095 µM
- inhibition [12]: Dose-dependent effect
- IC50 (BXPC-3): 46 µM
- IC50 (NCI-H1993): 5.3 µM
- Tmax [14]: 3 h
- IC50 [15]: > 10 µM
- inhibition [16]: Active
- half-life [17]: 3.25 h
- inhibition [18]: Active
- IC50 (MCF7): 16 µM
- IC50 (MDA-MB-231): ≥ 50 µM
- inhibition [19]: Active
- IC50 (MKN-45): 1 µM
- IC50 [20]: > 10 µM
- IC50 [21]: > 10 µM
- inhibition [22]: Active
- inhibition [23]: inactive
- IC50 (NCI-H441): ≥ 50 µM
- IC50 (SNU1): ≥ 50 µM
- clearance [24]: 59.8 mL/min/kg
- IC50 [25]: > 10 µM
Structure (SMILES): CC(=O)N1CCN(c2cnc3cc(C(F)(F)F)cc(NCc4cccc([N+](=O)[O-])c4)c3c2)CC1
- inhibition (U-87MG ATCC): Active
- inhibition in vivo at 100 mg/kg [13]: 69%
- inhibition in vivo at 100 mg/kg (NIH3T3): 68%
- Activity (Mus musculus): Non-toxic
